The test system of data set [1] is Mus musculus. The data set can be described thus: Toxicity in C57BL/6 mouse assessed as hypomotility at 50 mg/kg, po. The class given is organism-based. Further details: dose 50 mg/kg, route oral. The conditions noted are these: in vivo.
The subject of data set [2] is Mus musculus. The data set is described as follows: Inhibition of FAAH in C57Bl/6J mouse brain assessed as increase of N-palmitoyl ethanolamine level at 50 mg/kg, po after 1 hr relative to control. The class given is functional. Put shortly:
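Male C57Bl/6J mice (<6 months, 20–28 g) given compound orally as a PEG300 solution at 10, 25 or 50 mg/kg, with 3 mice per group in the 50 mg/kg p.o. comparison; brains collected 1 h post-dose. Lipids extracted in CHCl3:MeOH:Tris pH 8.0 with deuterated internal standards, then measured by C18 LC-ESI-MS/MS relative to vehicle-treated mice.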

Data set [3] has as its system Mus musculus. The data set is described as follows: Inhibition of FAAH in C57Bl/6J mouse brain assessed as increase of anandamide level at 30 mg/kg, ip after 1 hr relative to control. The class given is functional. To be noted: route intraperitoneal. Put shortly: (§1)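 Male C57Bl/6J mice (<6 months, 20–28 g) dosed i.p. at 30 mg/kg in 18:1:1 saline:ethanol:emulphor emulsion; brains taken 1 h later. One mouse in the initial screen, 3 per group in the follow-up. Brain homogenized in CHCl3:MeOH:Tris pH 8.0 with deuterated lipid standards; organic extract quantified by reverse-phase C18 LC-ESI-MS/MS against vehicle controls.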

In data set [4] the target is T1, Fatty-acid amide hydrolase 1 (Homo sapiens) (UniProt O00519).
T1 sequence (whole entry): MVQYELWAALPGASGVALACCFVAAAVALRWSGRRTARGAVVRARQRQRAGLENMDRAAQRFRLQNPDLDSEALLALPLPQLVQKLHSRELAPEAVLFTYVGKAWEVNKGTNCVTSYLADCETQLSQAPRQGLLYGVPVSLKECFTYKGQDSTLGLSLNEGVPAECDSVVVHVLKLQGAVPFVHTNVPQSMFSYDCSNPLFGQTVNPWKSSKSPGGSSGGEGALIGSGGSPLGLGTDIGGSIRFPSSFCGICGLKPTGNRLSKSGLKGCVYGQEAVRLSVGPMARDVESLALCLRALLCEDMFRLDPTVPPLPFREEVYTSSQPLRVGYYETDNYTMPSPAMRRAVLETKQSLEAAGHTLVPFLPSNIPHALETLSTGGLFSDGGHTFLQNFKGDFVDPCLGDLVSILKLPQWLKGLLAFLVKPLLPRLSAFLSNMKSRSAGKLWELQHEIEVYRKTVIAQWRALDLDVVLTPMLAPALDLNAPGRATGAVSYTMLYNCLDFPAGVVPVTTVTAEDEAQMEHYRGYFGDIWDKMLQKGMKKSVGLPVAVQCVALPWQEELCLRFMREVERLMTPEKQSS
The data set is described as follows: Competitive inhibition of full-length human FAAH expressed in COS-7 cells by Lineweaver-Burk analysis. The class given is cell-based. Put shortly:
(§2)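 Solubilized membrane lysate of COS-7 cells transiently transfected with full-length human FAAH cDNA. Aliquots quenched in 0.1 N HCl at three times; oleamide/oleic acid extracted into EtOAc and separated by TLC. Initial rates (≤10–20% conversion) analysed by Lineweaver–Burk plot.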

Data set [5] has as its system Mus musculus. The data set is described as follows: Inhibition of FAAH in C57Bl/6J mouse brain assessed as increase of anandamide level at 10 to 50 mg/kg, po after up to 9 hrs. The class given is functional, organism-based. Put shortly: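 Male C57Bl/6J mice (<6 months, 20–28 g) given a single oral dose as a PEG300 solution. Brains were homogenized in CHCl3:MeOH:Tris pH 8.0 containing deuterated internal standards. The organic extract was analysed by reverse-phase C18 LC–ESI triple-quadrupole MS for anandamide, PEA, OEA and 2-AG. Dose series (10, 25, 50 mg/kg) was sampled at 1 h; the 50 mg/kg time course ran to 9 h. Three mice per group in the i.p./p.o. comparison.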

Data set [6] has as its target T1, Fatty-acid amide hydrolase 1 (Homo sapiens). The data set can be described thus: Reversible inhibition of full-length human FAAH expressed in COS-7 cells by Lineweaver-Burk analysis. The class given is cell-based. Put shortly: as §2
For data set [7], the system named is Mus musculus. The data set is described as follows: Inhibition of FAAH in C57Bl/6J mouse brain assessed as increase of arachidonic acid level at 30 mg/kg, ip after 1 hr relative to control. The class given is functional. To be noted: route intraperitoneal. Put shortly: as §1
Data set [8] relates to Mus musculus. The data set is described as follows: Toxicity in C57BL/6 mouse assessed as hypothermia at 50 mg/kg, po. The class given is organism-based. Further details: dose 50 mg/kg, route oral. The conditions noted are these: in vivo.

Calls of active or inactive are those of the source. The calls are words filed in the database; no cut-off is given here.

Take `O=C(c1ncc(-c2ccccn2)o1)[C@H]1CCc2cc(Oc3ccccc3)ccc2C1`: the Activity result in data set [1] and in data set [8] was “Non-toxic” throughout. The fold change (FC) stood at 7.7 in data set [2], 5.1 in data set [3] and 0.8 in data set [7]. Moreover, the inhibition result in data set [4] and in data set [6] was “Active” in each case. Also, the outcome in data set [5] was Active.

Source of the values: ChEMBL document CHEMBL1765010, “Reversible competitive α-ketoheterocycle inhibitors of fatty acid amide hydrolase containing additional conformational constraints in the acyl side chain: orally active, long-acting analgesics” (J Med Chem, 2011).
